Source: ChEMBL document CHEMBL1275524, “Activities of antifungal agents against yeasts and filamentous fungi: assessment according to the methodology of the European Committee on Antimicrobial Susceptibility Testing” (2008)
Values after ≈ are worked out from the molar mass of the structure shown.

What was measured:
Assay type in all cases: functional
[1] = Antifungal activity against Rhizopus microsporus var. oligosporus by EUCAST method
Procedure, shortened: (§1)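 Broth microdilution following the EUCAST reference procedure for spore-forming moulds, in flat-bottom plates with RPMI 1640 plus 2% glucose. Inoculum was 2 × 10^5 to 5 × 10^5 CFU/ml. MICs were read visually at 24 and 48 h as 100% growth reduction versus a drug-free control for polyenes and azoles. MEC was used for caspofungin. Tests were run in duplicate and repeated twice.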

Candida parapsilosis = experiment: Antifungal activity against Candida parapsilosis; settings: Lodderomyces parapsilosis
Procedure, shortened: (§2)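 Broth microdilution in flat-bottom plates in RPMI 1640 with 2% glucose; inoculum 0.5 × 105 to 2.5 × 10^5 CFU/ml. MICs were read spectrophotometrically at 24 h. AMB endpoint: ≥90% growth reduction vs drug-free control well. Azole and CPF endpoint: 50% reduction in optical density. MFC was taken as the lowest concentration giving 99% killing.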

Absidia [2] = experiment: Antifungal activity against Absidia species
Candida tropicalis [3] = experiment: Antifungal activity against Candida tropicalis by EUCAST method; procedure, shortened: as §2
Saccharomyces cerevisiae [4] = experiment: Antifungal activity against Saccharomyces cerevisiae by EUCAST method
Procedure, shortened: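 EUCAST broth microdilution for yeasts in flat-bottom plates, RPMI 1640 with 2% glucose, inoculum 0.5 × 105 to 2.5 × 10^5 CFU/ml. […] MFC is the lowest concentration giving 99% killing.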

Trichosporon inkin = experiment: Antifungal activity against Trichosporon inkin
Procedure, shortened: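 Nonfermentative yeasts were tested by the EUCAST microdilution recommendations with one change: plates were sealed and agitated at 350 rpm and 30°C for 48 h.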

Aspergillus niger [5] = experiment: Antifungal activity against Aspergillus niger
Fusarium oxysporum [6] = experiment: Antifungal activity against Fusarium oxysporum
[7] = Antifungal activity against Cryptococcus neoformans var. neoformans; settings: Cryptococcus deneoformans
Procedure, shortened: (§3)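 EUCAST yeast microdilution, modified for nonfermentative yeasts: plates were sealed and agitated at 350 rpm and 30°C for 48 h.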

Curvularia australiensis = experiment: Antifungal activity against Bipolaris australiensis
Procedure, shortened: (§4)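 Dematiaceous fungi were tested by the EUCAST spore-forming mold reference procedure: flat-bottom microdilution plates, RPMI 1640 plus 2% glucose, inoculum 2 × 105 to 5 × 10^5 CFU/ml. Endpoints were read visually at 24 and 48 h. Polyenes and azoles: 100% growth reduction vs drug-free control. CPF: minimum effective concentration. Run in duplicate and repeated twice.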

Rhizopus arrhizus [8] = experiment: Antifungal activity against Rhizopus oryzae by EUCAST method; settings: read-out: MEC; procedure, shortened: as §1
Penicillium sp. = experiment: Antifungal activity against Penicillium species by EUCAST method; settings: read-out: MEC
Aspergillus fumigatus = experiment: Antifungal activity against Aspergillus fumigatus
Fusarium oxysporum [9] = experiment: Antifungal activity against Fusarium oxysporum by EUCAST method; settings: read-out: MEC
[10] = system: Meyerozyma guilliermondii; experiment: Antifungal activity against Candida guilliermondii by EUCAST method; procedure, shortened: as §2
Scedosporium apiospermum [11] = experiment: Antifungal activity against Scedosporium apiospermum; procedure, shortened: as §1
Mucor hiemalis [12] = experiment: Antifungal activity against Mucor hiemalis by EUCAST method; settings: read-out: MEC
Candida albicans = experiment: Antifungal activity against Candida albicans; procedure, shortened: as §2
[13] = Antifungal activity against Cryptococcus neoformans var. neoformans by EUCAST method; settings: Cryptococcus deneoformans; procedure, shortened: as §3
Aspergillus terreus [14] = experiment: Antifungal activity against Aspergillus terreus
Lichtheimia corymbifera = experiment: Antifungal activity against Absidia corymbifera by EUCAST method; settings: read-out: MEC
Rhizopus = experiment: Antifungal activity against Rhizopus species; procedure, shortened: as §1
Aspergillus terreus [15] = experiment: Antifungal activity against Aspergillus terreus by EUCAST method
Aspergillus flavus [16] = experiment: Antifungal activity against Aspergillus flavus
Lomentospora prolificans = experiment: Antifungal activity against Scedosporium prolificans by EUCAST method; settings: read-out: MEC; procedure, shortened: as §1
Rhizopus arrhizus [17] = experiment: Antifungal activity against Rhizopus oryzae; procedure, shortened: as §1
Absidia [18] = experiment: Antifungal activity against Absidia species by EUCAST method; settings: read-out: MEC
[19] = Antifungal activity against Rhinocladiella aquaspersa; procedure, shortened: as §4
Candida tropicalis [20] = experiment: Antifungal activity against Candida tropicalis; procedure, shortened: as §2
Aspergillus flavus [21] = experiment: Antifungal activity against Aspergillus flavus by EUCAST method
Aspergillus niger [22] = experiment: Antifungal activity against Aspergillus niger by EUCAST method
Curvularia lunata = experiment: Antifungal activity against Curvularia lunata
Saccharomyces cerevisiae [23] = experiment: Antifungal activity against Saccharomyces cerevisiae
Procedure, shortened: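 Broth microdilution following EUCAST for fermentative yeasts, in flat-bottom plates with RPMI 1640 plus 2% glucose. Inoculum was 0.5 × 10^5 to 2.5 × 10^5 CFU/ml. End points were read spectrophotometrically at 24 h: ≥90% growth reduction versus a drug-free control for amphotericin B, and 50% OD reduction for azoles and caspofungin. MFC was the lowest concentration giving 99% killing.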

Scedosporium apiospermum [24] = experiment: Antifungal activity against Scedosporium apiospermum by EUCAST method; settings: read-out: MEC; procedure, shortened: as §1
Mucor hiemalis [25] = experiment: Antifungal activity against Mucor hiemalis

CC[C@H](C)C[C@H](C)CCCCCCCCC(=O)N[C@H]1C[C@@H](O)[C@@H](NCCN)NC(=O)[C@@H]2[C@@H](O)CCN2C(=O)[C@H]([C@H](O)CCN)NC(=O)[C@H]([C@H](O)[C@@H](O)c2ccc(O)cc2)NC(=O)[C@@H]2C[C@@H](O)CN2C(=O)[C@H]([C@@H](C)O)NC1=O [CASPOFUNGIN]
MEC [1]: > 8 µg/mL | MFC (Candida parapsilosis): 0.25 µg/mL (≈ 0.229 µM) | MFC (Absidia [2]): > 8 µg/mL | MIC (Candida tropicalis [3]): 0.34 µg/mL (≈ 0.311 µM) | MIC (Saccharomyces cerevisiae [4]): 1.3 µg/mL (≈ 1.19 µM) | MFC (Trichosporon inkin): > 8 µg/mL | MFC (Aspergillus niger [5]): > 8 µg/mL | MFC (Fusarium oxysporum [6]): > 8 µg/mL | MFC [7]: > 8 µg/mL | MFC (Curvularia australiensis): > 8 µg/mL | minimal effective concentration (Rhizopus arrhizus [8]): > 8 µg/mL | minimal effective concentration (Penicillium sp.): > 8 µg/mL | MFC (Aspergillus fumigatus): > 8 µg/mL | minimal effective concentration (Fusarium oxysporum [9]): > 8 µg/mL | MIC [10]: 0.68 µg/mL (≈ 0.622 µM) | MFC (Scedosporium apiospermum [11]): > 8 µg/mL | minimal effective concentration (Mucor hiemalis [12]): > 8 µg/mL | MFC (Candida albicans): 0.15 µg/mL (≈ 0.137 µM) | MIC [13]: 2.04 µg/mL (≈ 1.87 µM) | MFC (Aspergillus terreus [14]): > 8 µg/mL | minimal effective concentration (Lichtheimia corymbifera): > 8 µg/mL | MFC (Rhizopus): > 8 µg/mL | MIC (Aspergillus terreus [15]): 0.19 µg/mL (≈ 0.174 µM) | minimal effective concentration (Aspergillus terreus [15]; read-out: MEC): 0.125 µg/mL | MFC (Aspergillus flavus [16]): > 8 µg/mL | minimal effective concentration (Lomentospora prolificans): > 8 µg/mL | MFC (Rhizopus arrhizus [17]): > 8 µg/mL | minimal effective concentration (Absidia [18]): > 8 µg/mL | MFC [19]: > 8 µg/mL | MFC (Candida tropicalis [20]): 0.5 µg/mL (≈ 0.457 µM) | MIC (Aspergillus flavus [21]): 0.28 µg/mL (≈ 0.256 µM) | minimal effective concentration (Aspergillus flavus [21]; read-out: MEC): 0.25 µg/mL | MIC (Aspergillus niger [22]): 0.36 µg/mL (≈ 0.329 µM) | minimal effective concentration (Aspergillus niger [22]; read-out: MEC): 0.25 µg/mL | MFC (Curvularia lunata): > 8 µg/mL | MFC (Saccharomyces cerevisiae [23]): 4 µg/mL (≈ 3.66 µM) | minimal effective concentration (Scedosporium apiospermum [24]): > 8 µg/mL | MFC (Mucor hiemalis [25]): > 8 µg/mL
